Eleven compounds from ChEMBL document CHEMBL3102792, “Small molecule mimetics of an interferon-α receptor interacting domain” (Bioorg Med Chem, 2014) can be followed below.

The source made the active and inactive calls. The rule behind the calls is not given here.

Data set [1] can be described thus: Distribution coefficient, log D of the compound at pH 7.4. As to conditions: octanol/water.
In data set [2] the target is T1, Interferon alpha/beta receptor 1 (Homo sapiens) (UniProt P17181).
T1 sequence (whole entry): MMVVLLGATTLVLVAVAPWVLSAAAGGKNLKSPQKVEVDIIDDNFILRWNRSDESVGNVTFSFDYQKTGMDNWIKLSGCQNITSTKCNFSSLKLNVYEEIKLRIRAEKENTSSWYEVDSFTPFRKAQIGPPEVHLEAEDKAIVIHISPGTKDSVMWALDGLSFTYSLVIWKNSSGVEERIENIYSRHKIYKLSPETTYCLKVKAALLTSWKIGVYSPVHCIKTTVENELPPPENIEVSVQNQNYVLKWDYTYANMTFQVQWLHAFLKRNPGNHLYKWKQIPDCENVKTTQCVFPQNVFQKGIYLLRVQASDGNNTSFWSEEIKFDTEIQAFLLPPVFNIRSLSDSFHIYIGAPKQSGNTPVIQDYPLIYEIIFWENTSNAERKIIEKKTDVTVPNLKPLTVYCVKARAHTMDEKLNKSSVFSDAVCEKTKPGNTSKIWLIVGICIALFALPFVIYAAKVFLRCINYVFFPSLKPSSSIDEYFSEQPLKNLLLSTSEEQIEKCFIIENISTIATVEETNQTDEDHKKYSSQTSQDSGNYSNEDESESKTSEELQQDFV
In words: Inhibition of IFNAR in human Daudi cells assessed as reduction of IFN-induced STAT1 phosphorylation at 200 uM after 15 mins by Western blotting. Type of data set: cell-based. Summed up: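 Daudi cells untreated, given 10 pg IFN alfacon-1 alone, or 10 pg IFN plus 200 µM compound for 15 min. Lysed in phosphorylation lysis buffer with protease and phosphatase inhibitors. Equal protein run on SDS–PAGE and immunoblotted for tyrosine-phosphorylated STAT1. Bands quantitated relative to tubulin. Data representative of duplicate independent experiments.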

Data set [3] can be described thus: Solubility of the compound. Type of data set: physicochemical.
Data set [4] deals with Daudi. Put plainly: Cytotoxicity against human Daudi cells assessed as cell viability up to 200 uM after 24 hrs by propidium iodide staining. Type of data set: cell-based. Summed up:
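Daudi cells (1 × 10⁶) left untreated or exposed to the indicated compound doses for 24 h, washed twice in PBS and resuspended in PBS with 2% FCS. 10⁵ cells stained with propidium iodide for 15 min; dead (PI-positive) cells counted by FACS.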

Data set [5] addresses T1, Interferon alpha/beta receptor 1 (Homo sapiens). In words: Inhibition of IFNAR in human Daudi cells assessed as reduction of STAT-DNA binding at 200 uM by EMSA. Type of data set: cell-based. Summed up: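 Daudi cells untreated, given 100 pg IFN alfacon-1, or IFN plus the indicated compound doses for 15 min. Protein–DNA complexes resolved by native PAGE (EMSA).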
A general note: In EMSA bound probe runs differently from free probe, usually more slowly.

Data set [6] shares this target. Put plainly: Inhibition of IFNAR in human Daudi cell nuclear extracts assessed as reduction of IFN-induced STAT1 phosphorylation at 200 uM after 15 mins by Western blotting. Summed up:
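Daudi cells untreated, given 10 pg IFN alfacon-1 alone, or 10 pg IFN plus 200 µM compound for 15 min. Nuclear extracts immunoblotted for tyrosine-phosphorylated STAT1. Band intensities quantitated relative to tubulin as loading control.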
(In general: In western blotting, separated proteins are transferred to a membrane and probed.)

`O=C(c1cc(S(=O)(=O)Nc2ccccc2F)c(Cl)cc1Cl)N1CCN(Cc2ccc3c(c2)OCO3)CC1` gave a logD in data set [1] of 0.01. Moreover, the inhibition result in data set [2] was “inactive”.
The like results for `O=C(c1cccc(S(=O)(=O)Nc2ccc(Cl)cc2)c1)N1NC2=C(CCC/C2=C\c2ccco2)C1c1ccco1` (mixture of isomers) were, in that order, -0.8 and “inactive”.
In data set [1], `COc1ccccc1NS(=O)(=O)c1cc(C(=O)N2CCN(Cc3ccc4c(c3)OCO4)CC2)ccc1Cl` gave a logD of -0.3. Moreover, the inhibition result in data set [2] was “inactive”.
Regarding `Cc1ccc(-n2c(SCC(=O)N/N=C/c3ccccc3OCC(=O)O)nc3ccccc3c2=O)cc1` (mixture of isomers), the solubility entry in data set [3] is reported as “soluble”. In data set [1], this compound came in with a logD of 4.7. Besides, in data set [4], the Activity result is given as “Non-toxic”. In addition, the inhibition result in data set [5], in data set [6] and in data set [2] was “Active” each time.
Consider `O=C(c1ccc(NS(=O)(=O)c2cc(Cl)sc2Cl)cc1)N1CCN(Cc2ccc3c(c2)OCO3)CC1`, for which the inhibition entry in data set [5], in data set [6] and in data set [2] was “Active” each time.
Turning to `CCOC(=O)c1nn(-c2ccc(C)cc2)c(C)c1C(=O)C1=NOC2C(=O)N(c3ccccc3C)C(=O)C12` (stereo not given), the log distribution coefficient (logD) in data set [1] is -0.1. For the same compound, the inhibition result in data set [2] was “inactive”.
`COc1ccccc1NS(=O)(=O)c1ccc2oc(=S)n(CN3CCN(c4ccc(F)cc4)CC3)c2c1` displayed a logD in data set [1] of 0.2. The inhibition entry in data set [2] is “inactive”.
In the case of `O=C(c1cc(S(=O)(=O)Nc2cccc(Cl)c2)c(Cl)cc1Cl)N1CCN(Cc2ccc3c(c2)OCO3)CC1`, the logD in data set [1] stood at 2.4. Besides, in data set [2], the inhibition entry is “inactive”.
In data set [1], `CCOc1ccccc1/C=N/NC(=O)CSc1nc2ccccc2c(=O)n1-c1ccccc1C` (mixture of isomers) displayed a logD of 5.8. For the same compound, the inhibition result in data set [2] is “inactive”.
`O=C(O)CCCCCN1C(=O)/C(=C/c2c(N3CCCc4ccccc43)nc3ccccn3c2=O)SC1=S` (mixture of isomers): the pH-dependent lipophilicity (logD) in data set [1] came out at 8.9. In addition, the Activity result in data set [4] was “Toxic”. Besides, the inhibition result in data set [5], in data set [6] and in data set [2] was “Active” in each case.
In data set [1], `O=C(c1cc(S(=O)(=O)Nc2cccc(C(F)(F)F)c2)ccc1Cl)N1CCN(Cc2ccc3c(c2)OCO3)CC1` yielded a logD of -0.1. Also, in data set [2], the inhibition entry is “inactive”.

Usually logD stands for the decadic logarithm of the distribution of all forms, ionised or not, between an organic phase and buffer at a given pH. Higher therefore signals higher lipophilicity.
